# Experimental data reported in publication PMC4893934 (European journal of medicinal chemistry, 2016).
# “And” between values parts separate entries of the source, which are not always exact repeats. Equal values may be shown once.
# Legend:
# IDH1-R132H = IDH1-R132H (Homo sapiens, UniProt O75874, R132H); assay: Mutant IDH1 inhibition assay with purified enzyme; assay type: biochemical; details: for IC50: IC50 against the mutant IDH1, purified IDH1-R132H enzyme; for inhibition at 392 µM: read-out: maximal enzyme inhibition (inhibitory efficiency), purified IDH1-R132H enzyme, tested range 0.19 – 392 µM
# [1] = system: mutant IDH1 activity (2-HG production) in IDH1-R132H-mutated astrocytoma cell line; assay type: cell-based; details: 50 µM, 8 h post-incubation, IDH1-mutated astrocytoma cells
# Procedure, shortened: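 Isogenic anaplastic astrocytoma lines (WHO grade III-derived subclone with native IDH1-R132H; WT-IDH1 control) were seeded in duplicate at 30,000/well. At confluency, medium was replaced with test compound at 50 µM final (from 20 mM DMSO stock), n=2/experiment, under standard culture conditions. Supernatant was sampled at 4 and 8 h and stored at -80°C. D-2-HG was measured by LC-MS/MS. Controls were vehicle-treated mutant and WT cells.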
# mutant IDH1-R132H enzyme = details: read-out: IC50 against the mutant IDH1-R132H enzyme; cited from earlier work
# [2] = Tissue distribution studies; assay type: in vivo, BALB/C mice; details: for Biodistribution, Bladder / Biodistribution, Blood / Biodistribution, Bone / Biodistribution, Brain / Biodistribution, Heart / Biodistribution, Intestines / Biodistribution, Kidneys / Biodistribution, Liver / Biodistribution, Lungs / Biodistribution, Muscle / Biodistribution, Skin / Biodistribution, Spleen / Biodistribution, Stomach / Biodistribution, Thyroid: mean ± SD, n=5
# [3] = system: IDH1-R132H mutant and WT-IDH1 astrocytoma cell lines; assay: Cell uptake studies of labeled inhibitors; assay type: cell-based; details: for cell uptake, % of the added activity: mutant IDH1 cell line
# Procedure, shortened: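 IDH1-R132H and isogenic WT-IDH1 astrocytoma cells were plated about 24 h ahead at 20,000–30,000/well, then PBS-washed. Cells were incubated with radioiodinated test compound (~3.7 kBq/well) in culture medium at 37°C, 5% CO2, for 0.25–4 h. Co-incubation used unlabeled analog (0–100 µM) for 3 h, or 0.1%/1% versus 10% FBS. After ice-cold PBS washes and 5 min RT lysis, lysate, supernatant and washes were gamma-counted. Uptake is % incubation dose/well.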
# [4] = 5 min after i.v. injection, listed as 125I-labeled 1
# Sequence of IDH1-R132H (O75874 whole entry R132H): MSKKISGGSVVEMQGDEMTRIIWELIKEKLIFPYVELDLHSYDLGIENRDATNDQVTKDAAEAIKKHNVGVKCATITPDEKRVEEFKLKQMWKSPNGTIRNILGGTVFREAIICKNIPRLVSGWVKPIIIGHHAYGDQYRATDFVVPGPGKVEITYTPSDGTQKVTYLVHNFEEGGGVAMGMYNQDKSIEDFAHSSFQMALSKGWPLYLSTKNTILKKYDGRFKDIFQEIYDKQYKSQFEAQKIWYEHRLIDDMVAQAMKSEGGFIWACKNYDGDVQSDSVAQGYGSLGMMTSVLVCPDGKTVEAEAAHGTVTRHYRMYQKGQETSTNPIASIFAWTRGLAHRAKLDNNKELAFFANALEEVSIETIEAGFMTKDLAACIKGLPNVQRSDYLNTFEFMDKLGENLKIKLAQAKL
compound,measurement,setting,value
"CCCCc1ccc(NS(=O)(=O)c2ccc(C)c(C(=O)N3CCN(c4ccccc4I)CC3)c2)cc1 [Compound 1, N-(4-Butylphenyl)-3-(4-(2-iodophenyl)piperazine-1-carbonyl)-4-methylbenzenesulfonamide]",IC50,IDH1-R132H; 0.19 – 392 µM,1700 nM and ~2000 nM
same,inhibition at 392 µM,IDH1-R132H,~100%
same,decrease of 2-HG concentration in mutant IDH1 cell supernatants,[1],43%
"CCCCc1ccc(NS(=O)(=O)c2ccc(C)c(C(=O)N3CCN(c4ccc(I)cc4)CC3)c2)cc1 [Compound 2, N-(4-Butylphenyl)-3-(4-(4-iodophenyl)piperazine-1-carbonyl)-4-methylbenzenesulfonamide]",activity against mutant IDH1 (in words),"IDH1-R132H; purified IDH1-R132H enzyme, 0.19 – 392 µM",did not show any significant activity
"CCCCc1ccc(NS(=O)(=O)c2ccc(C)c(C(=O)N3CCN(c4ccccc4OCCF)CC3)c2)cc1 [Compound 4, N-(4-Butylphenyl)-3-(4-(2-(2-fluoroethoxy)phenyl)piperazine-1-carbonyl)-4-methylbenzenesulfonamide]",IC50,IDH1-R132H; 0.19 – 392 µM,2300 nM and ~2000 nM
same,inhibition at 392 µM,IDH1-R132H,~100%
same,decrease of 2-HG concentration in mutant IDH1 cell supernatants,[1],50%
"CCCCc1ccc(NS(=O)(=O)c2ccc(C)c(C(=O)N3CCN(c4ccc(OCCF)cc4)CC3)c2)cc1 [Compound 5, N-(4-Butylphenyl)-3-(4-(4-(2-fluoroethoxy)phenyl)piperazine-1-carbonyl)-4-methylbenzenesulfonamide]",IC50,IDH1-R132H; 0.19 – 392 µM,1200 nM
same,maximal enzyme inhibition (inhibitory efficiency),"IDH1-R132H; purified IDH1-R132H enzyme, tested range 0.19 – 392 µM, 392 µM",26.4%
same,inhibition at 392 µM,IDH1-R132H,~30%
"COc1ccccc1N1CCN(C(=O)c2cc(S(=O)(=O)Nc3ccc(CCCF)cc3)ccc2C)CC1 [Compound 6, N-(4-(3-Fluoropropyl)phenyl)-3-(4-(2-methoxyphenyl)piperazine-1-carbonyl)-4-methylbenzenesulfonamide]",IC50,IDH1-R132H; 0.19 – 392 µM,2700 nM
same,inhibition at 392 µM,IDH1-R132H,99%
"COc1ccccc1N1CCN(C(=O)c2cc(S(=O)(=O)Nc3ccc(CCCCF)cc3)ccc2C)CC1 [Compound 7, N-(4-(4-Fluorobutyl)phenyl)-3-(4-(2-methoxyphenyl)piperazine-1-carbonyl)-4-methylbenzenesulfonamide]",IC50,IDH1-R132H; 0.19 – 392 µM,2400 nM
same,inhibition at 392 µM,IDH1-R132H,81%
"CCCCc1ccc(NS(=O)(=O)c2ccc(C)c(C(=O)N3CCN(c4ccccc4OC)CC3)c2)cc1 [Compound A, N-(4-butylphenyl)-3-(4-(2-methoxyphenyl)piperazine-1-carbonyl)-4-methylbenzenesulfonamide, reference compound]",IC50,IDH1-R132H; 0.19 – 392 µM,2200 nM
same,inhibition at 392 µM,IDH1-R132H,~100%
same,IC50,mutant IDH1-R132H enzyme,< 1000 nM
"CCCCc1ccc(NS(=O)(=O)c2ccc(C)c(C(=O)N3CCN(c4ccccc4[125I])CC3)c2)cc1 [[^125I]1, N-(4-Butylphenyl)-3-(4-(2-[^125I]iodophenyl)piperazine-1-carbonyl)-4-methylbenzenesulfonamide]",uptake in the brain,[2]; 1 – 4 h after injection,≤ 0.07 %ID/g
same,"Biodistribution, Bladder",[2]; 5 min after i.v. injection,0.03 ± 0.01 %ID
same,"Biodistribution, Blood",[2]; 5 min after i.v. injection,about 12 %ID
same,"Biodistribution, Bone",[2]; 5 min after i.v. injection,3.92 ± 1.45 %ID
same,"Biodistribution, Brain",[2]; 5 min after i.v. injection,0.15 ± 0.05 %ID
same,"Biodistribution, Heart",[2]; 5 min after i.v. injection,1.11 ± 0.39 %ID
same,"Biodistribution, Intestines",[2]; 5 min after i.v. injection,6.37 ± 5.80 %ID
same,"Biodistribution, Kidneys",[2]; 5 min after i.v. injection,3.50 ± 1.08 %ID
same,"Biodistribution, Liver",[2]; 5 min after i.v. injection,About 30 %ID
same,"Biodistribution, Lungs",[2]; 5 min after i.v. injection,1.69 ± 0.83 %ID
same,"Biodistribution, Muscle",[2]; 5 min after i.v. injection,13.79 ± 4.85 %ID
same,"Biodistribution, Skin",[2]; 5 min after i.v. injection,3.31 ± 0.74 %ID
same,"Biodistribution, Spleen",[2]; 5 min after i.v. injection,0.36 ± 0.12 %ID
same,"Biodistribution, Stomach",[2]; 5 min after i.v. injection,0.40 ± 0.12 %ID
same,"Biodistribution, Thyroid",[2]; 5 min after i.v. injection,0.32 ± 0.18 %ID
same,"Biodistribution, Blood",[2]; [4],11.83 ± 1.99 %ID
same,"Biodistribution, Liver",[2]; [4],29.43 ± 5.60 %ID
same,activity concentration in the thyroid gland,[2]; 5 min after injection,1.69 ± 0.93 %ID/g
same,uptake in the brain,[2]; 5 min after injection,0.39 ± 0.13 %ID
same,"Biodistribution, Bladder",[2]; 1 h after i.v. injection,0.01 ± 0.01 %ID
same,"Biodistribution, Blood",[2]; 1 h after i.v. injection,0.71 ± 0.27 %ID
same,"Biodistribution, Bone",[2]; 1 h after i.v. injection,1.21 ± 0.14 %ID
same,"Biodistribution, Brain",[2]; 1 h after i.v. injection,0.03 ± 0.01 %ID
same,"Biodistribution, Heart",[2]; 1 h after i.v. injection,0.12 ± 0.02 %ID
same,"Biodistribution, Intestines",[2]; 1 h after i.v. injection,38.13 ± 1.49 %ID
same,"Biodistribution, Kidneys",[2]; 1 h after i.v. injection,0.88 ± 0.14 %ID
same,"Biodistribution, Liver",[2]; 1 h after i.v. injection,13.30 ± 0.69 %ID
same,"Biodistribution, Lungs",[2]; 1 h after i.v. injection,0.17 ± 0.02 %ID
same,"Biodistribution, Muscle",[2]; 1 h after i.v. injection,8.21 ± 0.77 %ID
same,"Biodistribution, Skin",[2]; 1 h after i.v. injection,2.90 ± 1.07 %ID
same,"Biodistribution, Spleen",[2]; 1 h after i.v. injection,0.05 ± 0.01 %ID
same,"Biodistribution, Stomach",[2]; 1 h after i.v. injection,0.65 ± 0.18 %ID
same,"Biodistribution, Thyroid",[2]; 1 h after i.v. injection,0.04 ± 0.03 %ID
same,maximum excreted into the urine,[2]; 1 h after injection,2.84 % ID
same,"Biodistribution, Bladder",[2]; 2 h after i.v. injection,0.02 ± 0.03 %ID
same,"Biodistribution, Blood",[2]; 2 h after i.v. injection,0.29 ± 0.09 %ID
same,"Biodistribution, Bone",[2]; 2 h after i.v. injection,0.60 ± 0.29 %ID
same,"Biodistribution, Brain",[2]; 2 h after i.v. injection,0.02 ± 0.01 %ID
same,"Biodistribution, Heart",[2]; 2 h after i.v. injection,0.04 ± 0.01 %ID
same,"Biodistribution, Intestines",[2]; 2 h after i.v. injection,53.24 ± 7.84 %ID
same,"Biodistribution, Kidneys",[2]; 2 h after i.v. injection,0.43 ± 0.15 %ID
same,"Biodistribution, Liver",[2]; 2 h after i.v. injection,6.57 ± 1.77 %ID
same,"Biodistribution, Lungs",[2]; 2 h after i.v. injection,0.07 ± 0.03 %ID
same,"Biodistribution, Muscle",[2]; 2 h after i.v. injection,3.91 ± 0.87 %ID
same,"Biodistribution, Skin",[2]; 2 h after i.v. injection,1.25 ± 0.53 %ID
same,"Biodistribution, Spleen",[2]; 2 h after i.v. injection,0.03 ± 0.01 %ID
same,"Biodistribution, Stomach",[2]; 2 h after i.v. injection,0.63 ± 0.82 %ID
same,"Biodistribution, Thyroid",[2]; 2 h after i.v. injection,0.05 ± 0.05 %ID
same,activity in the hepatobiliary system,[2]; 2 h after injection,approximately 60 % ID
same,"Biodistribution, Bladder",[2]; 4 h after i.v. injection,0.01 ± 0.01 %ID
same,"Biodistribution, Blood",[2]; 4 h after i.v. injection,about 0.13 %ID
same,"Biodistribution, Bone",[2]; 4 h after i.v. injection,0.22 ± 0.14 %ID
same,"Biodistribution, Brain",[2]; 4 h after i.v. injection,0.01 ± 0.00 %ID
same,"Biodistribution, Heart",[2]; 4 h after i.v. injection,0.01 ± 0.00 %ID
same,"Biodistribution, Intestines",[2]; 4 h after i.v. injection,41.40 ± 6.02 %ID
same,"Biodistribution, Kidneys",[2]; 4 h after i.v. injection,0.16 ± 0.03 %ID
same,"Biodistribution, Liver",[2]; 4 h after i.v. injection,3.41 ± 0.62 %ID
same,"Biodistribution, Lungs",[2]; 4 h after i.v. injection,0.03 ± 0.01 %ID
same,"Biodistribution, Muscle",[2]; 4 h after i.v. injection,1.57 ± 0.34 %ID
same,"Biodistribution, Skin",[2]; 4 h after i.v. injection,0.56 ± 0.09 %ID
same,"Biodistribution, Spleen",[2]; 4 h after i.v. injection,0.01 ± 0.01 %ID
same,"Biodistribution, Stomach",[2]; 4 h after i.v. injection,1.22 ± 2.12 %ID
same,"Biodistribution, Thyroid",[2]; 4 h after i.v. injection,0.06 ± 0.03 %ID
same,"Biodistribution, Blood","[2]; 4 h after i.v. injection, listed as 125I-labeled 1",0.13 ± 0.01 %ID
same,activity concentration in the thyroid gland,[2]; 4 h after injection,0.42 ± 0.16 %ID/g
same,activity concentration in the vital organs except liver,[2]; 4 h after injection,< 0.2 % ID/g
same,average uptake ratio mutant-IDH1 / WT-IDH1 cell lines,[3]; 2 h incubation,1.66
same,maximal increase in uptake versus no-carrier-added tracer,"[3]; co-incubation with 10 µM unlabeled 1, 3 h",53 fold
same,"cell uptake, % of the added activity",[3]; 15 min incubation,about 0.5%
same,"cell uptake, % of the added activity",[3]; 3 h incubation,0.80 ± 0.04%
